Measured values taken from PMC8717676 (The Journal of nutritional biochemistry, 2011).
“And” between values parts separate entries of the source, which are not always exact repeats. Identical values can stand only once. Like-named read-outs stand apart in the source and are kept apart here.

Key:
[1] = test system: superoxide production by NDH-1 and NDH-2; type: biochemical, E. coli
How it was run: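 E. coli membrane vesicles, prepared at pH 6.0, from strain MWC215 (no NDH-2) or BA14 (nuo deletion, no NDH-1); 200 μg in 0.2 ml of 50 mM MOPS pH 7.3 with 10 mM MgCl2. Preincubated 5 min with increasing test compound, then 5 μM MitoSOX plus 1.25 mM NADH added. Dark, 15 min, 30 °C; fluorescence 510/580 nm. Background controls: no NADH; SOD (150 units).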

[2] = test system: ATP synthase from E. coli; settings: cited from earlier work
[3] = target: membrane-bound F1Fo-ATPase (Escherichia coli, UniProt P0ABA6+P0ABB0+P0ABB4); assay: ATP hydrolysis by membrane vesicles; type: biochemical, E. coli; settings: for IC50: two replicates of 5-6 concentrations
NDH-1 (Complex I) = NDH-1 (Complex I) (Escherichia coli, UniProt P31979); assay: NDH-1 NADH oxidase activity in membrane vesicles; type: biochemical, E. coli; settings: for NDH-1 Deamino-NADH oxidase Maximum inhibition: strain 1100 membranes
[4] = target: NDH-2 (alternative NADH dehydrogenase) (Escherichia coli, UniProt P00393); assay: NDH-2 NADH oxidase activity in membrane vesicles of strain BA14; type: biochemical, E. coli
Sequence of NDH-2 (alternative NADH dehydrogenase) (P00393 whole entry): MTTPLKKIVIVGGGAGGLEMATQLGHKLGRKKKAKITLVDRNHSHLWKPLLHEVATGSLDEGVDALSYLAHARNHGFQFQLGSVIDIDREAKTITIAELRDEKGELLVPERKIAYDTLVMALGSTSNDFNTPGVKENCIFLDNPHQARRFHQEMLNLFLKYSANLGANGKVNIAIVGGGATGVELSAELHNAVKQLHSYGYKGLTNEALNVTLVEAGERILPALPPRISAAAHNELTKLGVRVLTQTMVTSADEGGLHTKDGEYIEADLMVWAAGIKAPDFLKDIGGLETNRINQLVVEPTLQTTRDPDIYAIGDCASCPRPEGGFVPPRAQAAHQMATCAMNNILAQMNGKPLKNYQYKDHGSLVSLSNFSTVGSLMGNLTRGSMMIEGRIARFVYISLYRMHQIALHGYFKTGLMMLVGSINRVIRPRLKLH

F1-ATPase = F1-ATPase (Escherichia coli, UniProt P0ABA6+P0ABB0+P0ABB4); assay: ATP hydrolysis by purified F1-ATPase, colorimetric phosphate release; type: biochemical, E. coli; settings: for IC50: read-out: F1-ATPase Activity IC50
Sequence of F1-ATPase (P0A6E6 2-139): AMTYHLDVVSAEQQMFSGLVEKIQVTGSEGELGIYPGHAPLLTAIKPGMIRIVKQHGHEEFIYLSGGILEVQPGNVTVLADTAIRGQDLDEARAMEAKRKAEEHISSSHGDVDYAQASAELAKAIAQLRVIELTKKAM
Sequence of F1-ATPase (P0ABB4 2-460): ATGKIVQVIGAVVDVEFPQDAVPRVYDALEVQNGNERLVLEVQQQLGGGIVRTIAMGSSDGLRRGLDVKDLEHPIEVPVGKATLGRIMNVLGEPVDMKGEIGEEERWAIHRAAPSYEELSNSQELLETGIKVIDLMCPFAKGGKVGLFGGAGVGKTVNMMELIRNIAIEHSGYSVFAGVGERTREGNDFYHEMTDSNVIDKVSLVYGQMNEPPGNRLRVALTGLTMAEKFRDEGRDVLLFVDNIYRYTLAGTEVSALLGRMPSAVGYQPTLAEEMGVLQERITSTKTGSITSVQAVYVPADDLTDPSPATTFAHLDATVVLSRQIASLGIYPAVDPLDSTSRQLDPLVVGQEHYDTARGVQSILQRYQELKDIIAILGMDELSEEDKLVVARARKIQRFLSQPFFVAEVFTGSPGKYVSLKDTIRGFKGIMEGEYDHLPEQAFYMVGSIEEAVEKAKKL
Sequence of F1-ATPase (P0ABB0 whole entry): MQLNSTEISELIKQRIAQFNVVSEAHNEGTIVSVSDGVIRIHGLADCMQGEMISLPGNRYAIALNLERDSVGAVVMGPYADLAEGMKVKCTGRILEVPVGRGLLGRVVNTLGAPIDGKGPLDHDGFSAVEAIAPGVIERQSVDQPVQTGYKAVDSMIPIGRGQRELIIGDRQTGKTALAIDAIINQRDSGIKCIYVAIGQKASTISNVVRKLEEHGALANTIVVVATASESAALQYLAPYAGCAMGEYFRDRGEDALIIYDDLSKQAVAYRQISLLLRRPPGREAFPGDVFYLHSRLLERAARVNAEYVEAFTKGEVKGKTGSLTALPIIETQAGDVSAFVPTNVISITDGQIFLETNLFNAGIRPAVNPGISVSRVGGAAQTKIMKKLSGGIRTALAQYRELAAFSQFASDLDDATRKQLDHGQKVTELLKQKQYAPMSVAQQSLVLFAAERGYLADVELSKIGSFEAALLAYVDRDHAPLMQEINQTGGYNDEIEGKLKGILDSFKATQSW
Sequence of F1-ATPase (P0ABA4 whole entry, further chain): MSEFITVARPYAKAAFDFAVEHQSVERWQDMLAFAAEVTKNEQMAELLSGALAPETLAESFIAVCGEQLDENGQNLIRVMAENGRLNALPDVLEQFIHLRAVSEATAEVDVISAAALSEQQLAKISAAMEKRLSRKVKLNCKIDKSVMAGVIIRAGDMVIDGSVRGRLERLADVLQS
Sequence of F1-ATPase (P0ABA6 whole entry): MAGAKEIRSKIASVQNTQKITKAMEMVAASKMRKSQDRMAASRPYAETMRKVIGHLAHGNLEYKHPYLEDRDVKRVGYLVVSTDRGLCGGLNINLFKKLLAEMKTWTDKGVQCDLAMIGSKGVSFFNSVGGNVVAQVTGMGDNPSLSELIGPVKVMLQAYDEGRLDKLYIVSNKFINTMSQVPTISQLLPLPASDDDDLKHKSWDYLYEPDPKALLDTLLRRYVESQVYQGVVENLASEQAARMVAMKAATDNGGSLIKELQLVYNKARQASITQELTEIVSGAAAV

[5] = test system: rat liver mitochondrial ATP synthase; settings: read-out: IC50, rat liver mitochondrial ATP synthase; cited from earlier work
[6] = membrane vesicles from wild type strain 1100
[7] = read-out: Membrane-bound ATPase Activity IC50, membrane vesicles from wild type strain 1100
[8] = read-out: NDH-2 NADH oxidase IC50, strain BA14 membranes, 250 μM NADH

Row | Compound | extent of inhibition of E. coli ATP synthase [2] | Membrane-bound ATPase Activity Maximum inhibition [3, 6] | NDH-1 Deamino-NADH oxidase Maximum inhibition (NDH-1 (Complex I)) | NDH-2 NADH oxidase Maximum inhibition ([4]; strain BA14 membranes) | F1-ATPase Activity Maximum inhibition (F1-ATPase) | IC50 (F1-ATPase) | other results
1 | theaflavin-3,3′-digallate [TF3] | – | – | – | – | – | – | concentration at which superoxide production was completely eliminated ([1]; NADH oxidation by each dehydrogenase): about 15 μM; effect on superoxide production ([1]; added at levels in the range of the IC50 value): superoxide did not increase, but rather decreased
2 | Oc1cc(O)cc(/C=C/c2ccc(O)c(O)c2)c1 [piceatannol] | complete inhibition | – | – | – | – | – | –
3 | NC12CC3CC(CC(C3)C1)C2 [amantidin] | complete inhibition | – | – | – | – | – | –
4 | O=C(O[C@@H]1Cc2c(O)cc(O)cc2O[C@@H]1c1cc(=O)c(O)c2c(O)c(O)cc([C@H]3Oc4cc(O)cc(O)c4C[C@H]3O)c2c1)c1cc(O)c(O)c(O)c1 [TF2A, theaflavin-3-gallate] | – | 95% | 95% | 95% | 90% | 3 µM | IC50 [3, 7]: 20 µM; IC50 [4, 8]: 3.5 µM
5 | O=C(O[C@@H]1Cc2c(O)cc(O)cc2O[C@@H]1c1cc(O)c(O)c2c(=O)c(O)cc([C@H]3Oc4cc(O)cc(O)c4C[C@H]3O)cc12)c1cc(O)c(O)c(O)c1 [TF2B, theaflavin-3′-gallate] | – | 95% | 95% | 90% | 95% | 1.5 µM | IC50 [3, 7]: 15 µM; IC50 [4, 8]: 2.5 µM
6 | O=c1c(O)cc([C@H]2Oc3cc(O)cc(O)c3C[C@H]2O)cc2c([C@H]3Oc4cc(O)cc(O)c4C[C@H]3O)cc(O)c(O)c12 [TF1, theaflavin] | – | 85% | 95% | 75% | 85% | 4 µM | IC50 ([3]; Membrane-bound ATPase Activity IC50, membrane vesicles from wild type strain 1100): ~60 µM and 60 µM; IC50 (NDH-1 (Complex I)): 45 µM; IC50 [4]: 3 µM
7 | (−) epigallocatechin gallate [EGCG, reference compound] | – | 95% | 90% | 65% | 90% | 4.5 µM | IC50 [3, 7]: ~30 µM and 30 µM; IC50 [4, 8]: 20 µM; IC50 [5]: 17 µM
8 | O=c1c(O)c(-c2ccc(O)cc2O)oc2cc(O)cc(O)c12 [morin] | complete inhibition | – | – | – | – | – | –
9 | Oc1cc(O)c2c(c1)O[C@H](c1ccc(O)c(O)c1)[C@H](O)C2 [epicatechin, (−) epicatechin] | complete inhibition | – | – | – | – | – | IC50 ([2]; read-out: IC50, E. coli ATP synthase): 4000 µM
10 | COc1cc(C2Oc3cc([C@H]4Oc5cc(O)cc(O)c5C(=O)[C@@H]4O)ccc3OC2CO)ccc1O (stereo partly shown) [silibinin] | complete inhibition | – | – | – | – | – | –
11 | O=c1cc(-c2ccccc2)oc2cc(O)c(O)c(O)c12 [baicalein] | complete inhibition | – | – | – | – | – | –
12 | CC(N)C12CC3CC(CC(C3)C1)C2 (stereo not shown) [rimantadin] | complete inhibition | – | – | – | – | – | –
